Source: publication PMC3158671 (Carbohydrate Research, 2011)

Columns and labels:
[1] = molecular target: T1, human lysosomal β-galactosidase (Homo sapiens, UniProt P16278); assay: Human lysosomal β-galactosidase inhibition; format: biochemical
T1 sequence (P16278 29-677): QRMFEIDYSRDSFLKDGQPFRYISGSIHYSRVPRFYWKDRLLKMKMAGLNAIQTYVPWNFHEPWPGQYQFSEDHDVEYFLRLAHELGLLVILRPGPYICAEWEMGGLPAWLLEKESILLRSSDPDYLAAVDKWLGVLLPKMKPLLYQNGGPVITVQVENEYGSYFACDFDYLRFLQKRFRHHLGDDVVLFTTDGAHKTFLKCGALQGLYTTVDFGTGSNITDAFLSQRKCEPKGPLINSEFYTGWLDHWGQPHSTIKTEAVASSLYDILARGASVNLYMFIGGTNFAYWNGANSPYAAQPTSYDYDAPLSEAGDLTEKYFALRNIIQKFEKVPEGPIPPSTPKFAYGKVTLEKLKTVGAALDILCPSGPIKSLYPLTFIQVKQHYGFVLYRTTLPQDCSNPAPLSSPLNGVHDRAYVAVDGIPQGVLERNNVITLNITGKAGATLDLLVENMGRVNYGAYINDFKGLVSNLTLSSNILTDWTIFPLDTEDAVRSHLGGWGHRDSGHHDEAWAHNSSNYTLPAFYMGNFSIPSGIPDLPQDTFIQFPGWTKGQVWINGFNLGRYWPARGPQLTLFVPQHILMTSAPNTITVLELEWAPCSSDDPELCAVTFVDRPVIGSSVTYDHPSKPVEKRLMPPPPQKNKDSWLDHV

[2] = molecular target: T2, β-glucosidase/β-galactosidase from Agrobacterium sp. (Agrobacterium sp., UniProt P12614); assay: Agrobacterium sp. β-galactosidase/-glucosidase inhibition; format: biochemical
T2 sequence (P12614 1-459): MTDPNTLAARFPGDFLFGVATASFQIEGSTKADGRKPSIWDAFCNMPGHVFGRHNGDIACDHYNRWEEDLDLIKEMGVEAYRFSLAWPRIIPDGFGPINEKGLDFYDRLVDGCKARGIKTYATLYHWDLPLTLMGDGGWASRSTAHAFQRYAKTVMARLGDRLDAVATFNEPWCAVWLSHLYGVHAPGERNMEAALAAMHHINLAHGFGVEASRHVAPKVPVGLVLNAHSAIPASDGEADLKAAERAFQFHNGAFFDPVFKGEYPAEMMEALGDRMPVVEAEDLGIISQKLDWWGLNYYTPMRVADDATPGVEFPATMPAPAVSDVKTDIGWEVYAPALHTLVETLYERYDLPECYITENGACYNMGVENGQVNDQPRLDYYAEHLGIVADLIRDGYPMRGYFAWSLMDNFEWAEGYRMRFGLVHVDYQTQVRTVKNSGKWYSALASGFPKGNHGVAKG

[3] = molecular target: T3, β-galactosidase p.Arg483Pro mutation (Felis catus, UniProt O19015, R483P); assay: Intracellular β-galactosidase activity in GM1 gangliosidosis feline fibroblasts; format: cell-based, cat; conditions: 5 days; for maximal increase of intracellular β-galactosidase activity: relative to DMSO treated cells
T3 sequence (O19015 30-669 R483P): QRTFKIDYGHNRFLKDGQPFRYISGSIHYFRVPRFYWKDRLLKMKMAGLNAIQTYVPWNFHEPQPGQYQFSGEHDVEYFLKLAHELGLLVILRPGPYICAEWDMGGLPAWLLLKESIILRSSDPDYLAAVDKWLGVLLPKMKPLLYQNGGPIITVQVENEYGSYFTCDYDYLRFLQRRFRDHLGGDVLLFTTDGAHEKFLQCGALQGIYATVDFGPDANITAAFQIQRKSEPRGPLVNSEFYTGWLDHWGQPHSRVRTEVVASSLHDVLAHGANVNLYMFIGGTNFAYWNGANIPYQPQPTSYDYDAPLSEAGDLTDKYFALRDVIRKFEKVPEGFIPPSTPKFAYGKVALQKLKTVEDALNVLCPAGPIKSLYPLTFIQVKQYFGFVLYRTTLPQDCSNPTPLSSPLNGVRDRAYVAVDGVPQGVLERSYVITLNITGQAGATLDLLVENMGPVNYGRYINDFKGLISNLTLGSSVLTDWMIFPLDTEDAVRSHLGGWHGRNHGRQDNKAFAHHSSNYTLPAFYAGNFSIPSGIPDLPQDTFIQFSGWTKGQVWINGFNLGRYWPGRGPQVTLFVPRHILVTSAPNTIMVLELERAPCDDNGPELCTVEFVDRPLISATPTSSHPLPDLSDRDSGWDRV
Method in brief: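 GM1 gangliosidosis fibroblasts from an affected cat (β-galactosidase p.Arg483Pro) treated 5 days with escalating doses of test compound dissolved in DMSO. Cells lysed; intracellular β-galactosidase measured with fluorogenic 4-methylumbelliferyl β-D-galactopyranoside, β-N-acetylhexosaminidase also measured with MU substrate. Activity normalized to DMSO-treated cells.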

[4] = molecular target: α-galactosidase from green coffee beans (Coffea arabica, UniProt Q42656); assay: Green coffee bean α-galactosidase inhibition; format: biochemical
Sequence of α-galactosidase from green coffee beans (Q42656 16-378): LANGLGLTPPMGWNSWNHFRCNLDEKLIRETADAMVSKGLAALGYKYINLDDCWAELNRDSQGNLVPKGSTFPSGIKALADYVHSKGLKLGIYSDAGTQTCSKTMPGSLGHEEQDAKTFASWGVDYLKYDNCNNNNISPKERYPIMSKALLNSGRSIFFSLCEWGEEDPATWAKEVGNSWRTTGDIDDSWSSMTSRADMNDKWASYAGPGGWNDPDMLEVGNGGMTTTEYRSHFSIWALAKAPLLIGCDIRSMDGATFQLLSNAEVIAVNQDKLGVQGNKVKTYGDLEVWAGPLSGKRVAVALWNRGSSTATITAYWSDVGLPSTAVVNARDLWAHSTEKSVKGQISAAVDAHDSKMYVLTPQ

[5] = molecular target: β-galactosidase from E. coli (Escherichia coli, UniProt P00722); assay: E. coli β-galactosidase inhibition; format: biochemical
Sequence of β-galactosidase from E. coli (P00722 2-1024 limits assumed): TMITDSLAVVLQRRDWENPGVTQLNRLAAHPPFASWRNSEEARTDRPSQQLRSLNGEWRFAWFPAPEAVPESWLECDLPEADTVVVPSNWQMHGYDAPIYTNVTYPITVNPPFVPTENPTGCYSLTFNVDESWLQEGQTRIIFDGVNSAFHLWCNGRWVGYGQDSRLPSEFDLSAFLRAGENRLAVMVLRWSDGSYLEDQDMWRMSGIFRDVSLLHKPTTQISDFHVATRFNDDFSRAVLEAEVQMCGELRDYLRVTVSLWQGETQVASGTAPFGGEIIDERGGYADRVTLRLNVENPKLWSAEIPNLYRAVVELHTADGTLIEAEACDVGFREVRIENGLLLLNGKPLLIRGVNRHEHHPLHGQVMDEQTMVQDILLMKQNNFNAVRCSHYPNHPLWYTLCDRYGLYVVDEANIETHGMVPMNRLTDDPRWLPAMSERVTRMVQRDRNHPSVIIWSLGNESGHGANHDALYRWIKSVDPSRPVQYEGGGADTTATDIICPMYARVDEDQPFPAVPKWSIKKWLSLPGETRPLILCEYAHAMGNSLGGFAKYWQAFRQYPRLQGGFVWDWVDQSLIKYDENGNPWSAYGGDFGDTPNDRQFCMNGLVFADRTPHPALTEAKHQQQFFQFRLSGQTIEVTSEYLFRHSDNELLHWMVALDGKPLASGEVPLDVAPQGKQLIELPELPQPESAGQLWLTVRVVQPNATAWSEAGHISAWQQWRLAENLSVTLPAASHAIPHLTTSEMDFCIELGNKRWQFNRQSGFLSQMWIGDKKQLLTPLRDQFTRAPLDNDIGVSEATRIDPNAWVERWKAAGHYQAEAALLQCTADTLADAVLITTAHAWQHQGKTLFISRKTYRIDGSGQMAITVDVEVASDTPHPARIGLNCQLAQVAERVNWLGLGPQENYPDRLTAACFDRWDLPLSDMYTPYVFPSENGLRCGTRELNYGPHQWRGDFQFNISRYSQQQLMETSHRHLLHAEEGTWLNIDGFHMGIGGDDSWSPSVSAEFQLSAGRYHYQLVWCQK

| Compound | IC50 [1] | Ki [2] | concentration at maximal increase of intracellular β-galactosidase activity [3] | range of β-galactosidase activity enhancement [3] | maximal increase of intracellular β-galactosidase activity [3] | Ki [4] | Ki [5] |
| --- | --- | --- | --- | --- | --- | --- | --- |
| CN(C)c1cccc2c(S(=O)(=O)NCCCCCCNC(=O)CCCCCN3C[C@H](O)[C@@H](O)[C@@H](O)[C@H]3CO)cccc12 [Compound 8, N-(Dansylamino)hexylaminocarbonylpentyl-1,5-dideoxy-1,5-imino-D-galactitol] | 6200 nM | 450 nM | 258 µM | large range over which it enhanced β-galactosidase activity | 1.7 fold |  |  |
| CN(C)c1cccc2c(S(=O)(=O)NCCCCCCN(CCCCCCNS(=O)(=O)c3cccc4c(N(C)C)cccc34)CCCCCCN3C[C@H](O)[C@@H](O)[C@@H](O)[C@H]3CO)cccc12 [Compound 13, N-Bis(dansylaminohexyl)aminohexyl-1,5-dideoxy-1,5-imino-D-galactitol] | 2700 nM | 230 nM | 3.0 µM |  | 1.8 fold | 530 nM | 120 nM |
| CN(C)c1cccc2c(S(=O)(=O)NCCCCCCN(CCCCCCNS(=O)(=O)c3cccc4c(N(C)C)cccc34)C(=O)CCCCCN3C[C@H](O)[C@@H](O)[C@@H](O)[C@H]3CO)cccc12 [Compound 9, N-Bis(dansylaminohexyl)aminocarbonylpentyl-1,5-dideoxy-1,5-imino-D-galactitol] | 850 nM | 630 nM | 2.1 µM |  | 1.5 fold | 2600 nM | 290 nM |
| CCCCCCCC(=O)N(CCCCCCNS(=O)(=O)c1cccc2c(N(C)C)cccc12)CCCCCCN1C[C@H](O)[C@@H](O)[C@@H](O)[C@H]1CO [Compound 15, N-[(Dansylaminohexyl)-N-octanoylamino]hexyl-1,5-dideoxy-1,5-imino-D-galactitol] | 1800 nM | 28 nM |  |  |  | 200 nM | 47 nM |
